# Where two headings read alike, the source gives them in different places.
# T1: AIRE-PHD1 wild type (Homo sapiens, UniProt O43918)
# T1 sequence (O43918 293-354): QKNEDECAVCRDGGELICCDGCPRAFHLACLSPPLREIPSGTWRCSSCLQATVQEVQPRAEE
# T2: AIRE-PHD1 Glu298Ala (Homo sapiens, UniProt O43918, E298A)
# T2 sequence (O43918 293-354 E298A): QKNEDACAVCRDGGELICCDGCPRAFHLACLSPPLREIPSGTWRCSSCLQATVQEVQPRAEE
# T3: AIRE-PHD1 Asp304Ala (Homo sapiens, UniProt O43918, D304A)
# T3 sequence (O43918 293-354 D304A): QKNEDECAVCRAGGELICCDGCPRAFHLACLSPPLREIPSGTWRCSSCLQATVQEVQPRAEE
# T4: AIRE-PHD1 Glu307Ala (Homo sapiens, UniProt O43918, E307A)
# T4 sequence (O43918 293-354 E307A): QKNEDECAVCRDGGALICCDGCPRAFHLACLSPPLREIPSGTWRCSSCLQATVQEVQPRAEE
# T5: AIRE-PHD1 Glu298Ala (human, UniProt O43918 293-354, Glu298Ala)
# T5 sequence (looked up): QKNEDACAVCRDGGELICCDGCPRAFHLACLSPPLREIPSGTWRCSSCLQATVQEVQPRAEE
# T6: AIRE-PHD1 Asp304Ala (human, UniProt O43918 293-354, Asp304Ala)
# T6 sequence (looked up): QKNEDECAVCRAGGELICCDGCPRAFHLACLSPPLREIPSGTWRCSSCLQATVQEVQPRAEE
# T7: AIRE-PHD1 Glu307Ala (human, UniProt O43918 293-354, Glu307Ala)
# T7 sequence (looked up): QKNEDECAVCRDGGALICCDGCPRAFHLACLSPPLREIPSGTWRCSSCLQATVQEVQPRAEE
# T8: first PHD finger of autoimmune regulator (AIRE-PHD1), wild type (human, UniProt O43918 293-354)
# T8 sequence (looked up): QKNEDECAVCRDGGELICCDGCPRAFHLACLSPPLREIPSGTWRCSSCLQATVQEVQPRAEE
# Assays:
# [1] = target: T1, AIRE-PHD1 wild type; test: Isothermal titration calorimetry; format: binding; conditions: for ΔG / −TΔS: AIRE-PHD1 wt, ITC 23°C, pH 7.2, duplicate, ND = not detectable
# [2] = target: T1, AIRE-PHD1 wild type; test: Tryptophan fluorescence titration; format: binding
# [3] = target: first PHD finger of autoimmune regulator (AIRE-PHD1), wild type (human) (UniProt O43918); test: other fluorescence titration
# [4] = target: first PHD finger of autoimmune regulator (AIRE-PHD1), wild type (human) (UniProt O43918); test: ITC
# [5] = system: GST-AIRE-PHD1; test: Peptide pull-down / in vitro binding assays; design: species or system human; conditions: in vitro: fluorescence titrations, ITC and peptide pull-down assays
# [6] = target: T2, AIRE-PHD1 Glu298Ala; test: Isothermal titration calorimetry; format: binding; conditions: AIRE-PHD1 Glu298Ala mutant, ITC 23°C, pH 7.2
# Summary of the method: (§1)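 Recombinant AIRE-PHD1 (Gln293–Glu354) point mutants, made by overlap-extension PCR and mass-verified by MALDI, at 40–85 μM in 20 mM phosphate, 150 mM NaCl, 2 mM β-mercaptoethanol, 50 μM ZnCl2, pH 7.2. Synthetic H3 1–10 peptides (0.54–2.5 mM) were injected 28–57 times at 15 min spacing, 23°C, stirring 307 rpm. Heats were corrected for dilution and fitted to a one-site model by nonlinear least squares. Run in duplicate.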
# [7] = target: T1, AIRE-PHD1 wild type; conditions: AIRE-PHD1 wt, ITC; previous experiments; ref [22]; cited from earlier work
# [8] = target: T3, AIRE-PHD1 Asp304Ala; test: Isothermal titration calorimetry; format: binding; conditions: AIRE-PHD1 Asp304Ala mutant, ITC 23°C, pH 7.2
# Summary of the method: as §1
# [9] = target: T4, AIRE-PHD1 Glu307Ala; test: Isothermal titration calorimetry; format: binding; conditions: AIRE-PHD1 Glu307Ala mutant, ITC 23°C, pH 7.2
# Summary of the method: as §1
# [10] = target: T5, AIRE-PHD1 Glu298Ala; test: ITC
# [11] = target: T6, AIRE-PHD1 Asp304Ala; test: ITC
# [12] = target: T7, AIRE-PHD1 Glu307Ala; test: ITC
# [13] = target: T5, AIRE-PHD1 Glu298Ala; test: other fluorescence titration
# [14] = target: T6, AIRE-PHD1 Asp304Ala; test: other fluorescence titration
# [15] = target: T7, AIRE-PHD1 Glu307Ala; test: other fluorescence titration
# [16] = target: T8, first PHD finger of autoimmune …; test: ITC
# [17] = target: T8, first PHD finger of autoimmune …; test: other fluorescence titration
molecule,measurement,setting,value
C[C@H](N)C(=O)N[C@@H](CCCNC(=N)N)C(=O)N[C@H](C(=O)N[C@@H](CCCCN)C(=O)N[C@@H](CCC(N)=O)C(=O)N[C@H](C(=O)N[C@@H](C)C(=O)N[C@@H](CCCNC(=N)N)C(=O)N[C@@H](CCCCN)C(=O)N[C@@H](COP(=O)(O)O)C(=O)O)[C@@H](C)O)[C@@H](C)O [H3S10Ph K4me0],Kd,[1],24.7 ± 0.2 µM
same,ΔG,[1],-6.3 ± 0.1 kcal/mol
same,−TΔS,[1],3.3 ± 0.1 kcal/mol
same,Kd,[2],7.6 ± 1.2 µM
C[C@H](N)C(=O)N[C@@H](CCCNC(=N)N)C(=O)N[C@H](C(=O)N[C@@H](CCCCN)C(=O)N[C@@H](CCC(N)=O)C(=O)N[C@H](C(=O)N[C@@H](C)C(=O)N[C@@H](C)C(=O)N[C@@H](CCCCN)C(=O)N[C@@H](CO)C(=O)O)[C@@H](C)O)[C@@H](C)O [H3R8AK4me0],ΔG,[1],-5.8 ± 0.3 kcal/mol
same,−TΔS,[1],1.6 ± 0.3 kcal/mol
"histone H3 peptide (1-10) mono-methylated at R2, H3R2me1K4me0",Kd,[3],248 µM
same,Kd,[4],199 µM
same,dH,[4],-4.6 kcal/mol
"H3R2me2asK4me0: H3 1-10 peptide, asymmetric di-methylation of R2",AIRE-PHD1 binding (in words),[5],strongly reduced AIRE-PHD1 binding
C[C@H](N)C(=O)N[C@@H](CCCNC(=N)N)C(=O)N[C@H](C(=O)N[C@@H](CCCCN)C(=O)N[C@@H](CCC(N)=O)C(=O)N[C@H](C(=O)N[C@@H](C)C(=O)N[C@@H](CCCNC(=N)N)C(=O)N[C@@H](CCCCN)C(=O)N[C@@H](CO)C(=O)O)[C@@H](C)O)[C@@H](C)O [H3K4me0],ΔG,[6],-5.9 ± 0.1 kcal/mol
same,ΔH,[6],-7.2 ± 0.1 kcal/mol
same,−TΔS,[6],1.3 ± 0.1 kcal/mol
same,ΔG,[7],-7.1 ± 0.1 kcal/mol
same,ΔH,[7],-9.3 ± 0.1 kcal/mol
same,−TΔS,[7],2.2 ± 0.1 kcal/mol
same,ΔG,[8],-5.2 ± 0.4 kcal/mol
same,ΔH,[8],-5.3 ± 0.4 kcal/mol
same,−TΔS,[8],0.1 ± 0.4 kcal/mol
same,ΔG,[9],-5.9 ± 0.1 kcal/mol
same,ΔH,[9],-6.7 ± 0.1 kcal/mol
same,−TΔS,[9],0.7 ± 0.1 kcal/mol
"histone H3 peptide (1-10) phosphorylated at S10, H3S10PhK4me0",Kd,[3],7.6 µM
same,Kd,[4],24.7 µM
ARTKQTARKS [non-modified histone H3 tail peptide H3K4me0 (residues 1-10)],Kd,[10],43.4 ± 0.5 µM
same,dH,[10],-7.2 ± 0.1 kcal/mol
same,Kd,[11],123 ± 6.7 µM
same,dH,[11],-5.3 ± 0.4 kcal/mol
same,Kd,[12],40.6 ± 0.5 µM
same,dH,[12],-6.7 ± 0.1 kcal/mol
same,Kd,[13],28.1 ± 2.1 µM
same,Kd,[14],80 µM
same,Kd,[15],19 ± 2.4 µM
ARTKQTAAKS [mutant histone H3 peptide (1-10) H3R8AK4me0],Kd,[16],55.9 µM
same,dH,[16],-7.3 ± 0.3 kcal/mol
same,Kd,[17],52.8 ± 4.9 µM
